{"data": "Experimental data gathered from unrelated publications", "cell line": "MDA-MB-231", "observed": "cell growth or viability"}
{"SMILES": "O=C1CCCCC1=C1Sc2nc3ccc(S(=O)(=O)N4CCCC4)cc3nc2S1", "test": "MTT", "conditions": "3.125 µM, 24 h", "quantity": "viability", "value": "69.8%"}
{"SMILES": "COc1cccc2c1C(=O)c1c(O)c3c(c(O)c1C2=O)C[C@@](O)(C(=O)CO)C[C@@H]3O[C@H]1C[C@H](N)[C@H](O)[C@H](C)O1", "test": "MTT", "conditions": "48 h", "quantity": "IC90", "value": "> 20 µM"}
{"SMILES": "CCc1cccc(CN2CCc3cc(OS(N)(=O)=O)c(OC)cc3C2)c1", "test": "WST-1", "conditions": "96 h", "quantity": "GI50", "value": "8 µM"}
{"SMILES": "COc1ccc(-c2nc3ccc(C)cc3[nH]2)cc1O", "test": "MTT", "conditions": "48 h", "quantity": "IC50", "value": "55.1 µM"}
{"SMILES": "COc1cccc2c1C(=O)c1c(O)c3c(c(O)c1C2=O)C[C@@](O)(C(=O)CO)C[C@@H]3O[C@H]1C[C@H](N)[C@H](O)[C@H](C)O1", "test": "MTT", "quantity": "IC50", "value": "6.75 µM"}
{"SMILES": "CCOc1cc(CN2CCc3cc(O)c(OC)cc3C2)cc(OCC)c1OCC", "test": "WST-1", "conditions": "96 h", "quantity": "GI50", "value": "> 100 µM"}
{"SMILES": "COc1cccc2c1C(=O)c1c(O)c3c(c(O)c1C2=O)C[C@@](O)(C(=O)CO)C[C@@H]3O[C@H]1C[C@H](N)[C@H](O)[C@H](C)O1", "test": "MTT", "conditions": "100 µM, 24 h", "quantity": "viability", "value": "4.1%"}
{"SMILES": "c1ccc2[nH]c(-c3ccc4c(c3)OCO4)nc2c1", "test": "MTT", "conditions": "48 h", "quantity": "IC50", "value": "> 100 µM"}
{"SMILES": "COc1cc2c(cc1OS(N)(=O)=O)CCN(Cc1cccc(OC(F)(F)F)c1)C2", "test": "WST-1", "conditions": "96 h", "quantity": "GI50", "value": "2.29 µM"}
{"SMILES": "Clc1ccc(Cn2c(-c3ccc(Cl)cc3)nc3ccccc32)cc1", "test": "MTT", "quantity": "IC50", "value": "7.48 µM"}
{"SMILES": "COc1cc2c(cc1OS(N)(=O)=O)CCN(Cc1cccc([N+](=O)[O-])c1)C2", "test": "WST-1", "conditions": "96 h", "quantity": "GI50", "value": "1.91 µM"}
{"SMILES": "Cc1ccc2nc(-c3cc(Br)ccc3O)[nH]c2c1", "test": "MTT", "conditions": "48 h", "quantity": "IC50", "value": "6.69 µM"}
{"SMILES": "COc1cc2c(cc1OS(N)(=O)=O)CCN(Cc1cccc(O)c1)C2", "test": "WST-1", "conditions": "96 h", "quantity": "GI50", "value": "41 µM"}
{"SMILES": "c1ccc2[nH]c(-c3ccncc3)nc2c1", "test": "MTT", "conditions": "48 h", "quantity": "IC50", "value": "> 100 µM"}
{"SMILES": "C[C@]12CC[C@@H]3c4ccc(O)cc4CC[C@H]3[C@@H]1CC[C@@H]2O", "test": "ATP luminescence", "conditions": "72 h", "quantity": "EC50", "value": "35.8 µM"}
{"SMILES": "CCOc1cccc(CN2CCc3cc(OS(N)(=O)=O)c(OC)cc3C2)c1", "test": "WST-1", "conditions": "96 h", "quantity": "GI50", "value": "0.65 µM"}
{"SMILES": "COc1ccc(/C=C\\c2cc(OC)c(OC)c(OC)c2)cc1O", "test": "imaging", "conditions": "72 h", "quantity": "CC50", "value": "0.0037 µM"}
{"SMILES": "COc1cc2c(cc1OS(N)(=O)=O)CCN(Cc1cccc(OC)c1OC)C2", "test": "WST-1", "conditions": "96 h", "quantity": "GI50", "value": "0.888 µM"}
{"SMILES": "Cc1ccc2nc(-c3ccc(F)cc3)[nH]c2c1", "test": "MTT", "conditions": "48 h", "quantity": "IC50", "value": "> 100 µM"}
{"SMILES": "CCc1cc(CN2CCc3cc(O)c(OC)cc3C2)cc(CC)c1CC", "test": "WST-1", "conditions": "96 h", "quantity": "GI50", "value": "26 µM"}
{"SMILES": "COc1cc2c(cc1O)CCN(Cc1cccc(NC(C)=O)c1)C2", "test": "WST-1", "conditions": "96 h", "quantity": "GI50", "value": "> 100 µM"}
{"SMILES": "O=[N+]([O-])c1ccc(-c2nc3ccccc3[nH]2)cc1", "test": "MTT", "conditions": "48 h", "quantity": "IC50", "value": "26.9 µM"}
{"SMILES": "N#CC(C(=O)Nc1cccc(C(F)(F)F)c1)=C1Sc2nc3ccc(S(=O)(=O)N4CCCC4)cc3nc2S1", "test": "MTT", "conditions": "100 µM, 24 h", "quantity": "viability", "value": "12.9%"}
{"SMILES": "O=C(c1cc(Cc2n[nH]c(=O)c3ccccc23)ccc1F)N1CCN(C(=O)C2CC2)CC1", "test": "ATP luminescence", "conditions": "7 days", "quantity": "EC50", "value": "~5 µM"}
{"SMILES": "CCOC(=O)C(C(C)=O)=C1Sc2nc3ccc(S(=O)(=O)N4CCCC4)cc3nc2S1", "test": "MTT", "conditions": "50 µM, 24 h", "quantity": "viability", "value": "8.1%"}
{"SMILES": "COc1cc2c(cc1O)CCN(Cc1cc(Cl)c(OC)c(OC)c1)C2", "test": "WST-1", "conditions": "96 h", "quantity": "GI50", "value": "0.4 µM"}
{"SMILES": "COc1cc2c(cc1OS(N)(=O)=O)CCN(Cc1cccc(OS(N)(=O)=O)c1)C2", "test": "WST-1", "conditions": "96 h", "quantity": "GI50", "value": "34.9 µM"}
{"SMILES": "COc1ccc(-c2nc3ccc(C)cc3[nH]2)cc1OC", "test": "MTT", "conditions": "48 h", "quantity": "IC50", "value": "52.6 µM"}
{"SMILES": "CCc1cc(CN2CCc3cc(OS(N)(=O)=O)c(OC)cc3C2)cc(CC)c1CC", "test": "WST-1", "conditions": "96 h", "quantity": "GI50", "value": "5.7 µM"}
